{"source": "paper PMC3076580", "about": "(Investigational New Drugs, 2010)", "key": {"[1]": {"biological_target": "purified deoxycytidine deaminase (dCDA) (Homo sapiens, UniProt P32320)", "sequence (P32320 whole entry)": "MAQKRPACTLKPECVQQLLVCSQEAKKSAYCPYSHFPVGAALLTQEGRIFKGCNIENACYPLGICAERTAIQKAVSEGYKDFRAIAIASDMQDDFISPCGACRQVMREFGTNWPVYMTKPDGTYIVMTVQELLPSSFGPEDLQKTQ", "assay": "Deoxycytidine deaminase activity", "assay_type": "biochemical", "conditions": "37°C; for deamination as substrate of dCDA: 500 μM substrate, no inhibitor", "outline": "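Purified dCDA (source not stated) run at 37°C with 500 μM dCyd or gemcitabine as substrate and 500 μM competing compound. Every run included a blank (no substrate or inhibitor) and a substrate-only control. Stopped after 15 or 25 min with 40% w/v TCA, then neutralised with trioctylamine/trichlorotrifluoroethane […]. Substrates and the deoxyuridine or difluorodeoxyuridine products measured by reversed-phase HPLC. Unpaired t-test.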"}, "L1210/L5 cells": {"test_system": "L1210/L5 cells", "assay": "Growth inhibition, cell counting, 72 h exposure", "assay_type": "cell-based, murine", "conditions": "Mus musculus, L1210, 72 h", "outline": "(§1)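 Suspension cells in RPMI-1640 with 10% FCS. L5/L4A6 medium had 60 μM 2-mercaptoethanol and 250 ng/ml gentamicin; BCLO had 3.2 mM glutamine and gentamicin; Bara-C had 5% FCS plus 5% rat serum. Seeding: 50,000 (L5), 100,000 (L4A6), 150,000 (BCLO) or 175,000 (Bara-C) cells/well. Drug (final 2.10−10 to 10−3 M) added at plating; counted at 72 h. IC50 interpolated against 0%/100% controls.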"}, "[2]": {"test_system": "L4A6 cells (cytarabine resistant L1210 variant)", "assay": "Growth inhibition, cell counting, 72 h exposure", "assay_type": "cell-based, murine", "conditions": "Mus musculus, L1210, 72 h", "outline": "as §1"}, "C26-A cells": {"test_system": "C26-A cells", "assay": "Growth inhibition, SRB assay, 72 h exposure", "assay_type": "cell-based, murine", "conditions": "Mus musculus"}, "[3]": {"test_system": "C26-G cells (gemcitabine resistant)", "assay": "Growth inhibition, SRB assay, 72 h exposure", "assay_type": "cell-based, murine", "conditions": "Mus musculus", "outline": "(§2)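 Monolayer cells seeded on day 1 at 6,000 (A2780), 18,000 (AG6000) or 8,000 (C26-G) cells/well. Drug dilutions added on day 2, final 2.10−10 to […], from a 20 mM DMSO stock (DMSO ≤1%). After 72 h, fixed with ice-cold TCA for 60 min and stained with sulforhodamine B. Relative growth taken from OD versus control wells. IC50 interpolated from straight-line curves.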"}, "A2780 cells": {"test_system": "A2780 cells", "assay": "Growth inhibition, SRB assay, 72 h exposure", "assay_type": "cell-based", "conditions": "Homo sapiens, A2780, 72 h", "outline": "as §2"}, "[4]": {"test_system": "AG6000 cells (gemcitabine resistant A2780 variant, dCK deficient)", "assay": "Growth inhibition, SRB assay, 72 h exposure", "assay_type": "cell-based", "conditions": "Homo sapiens, AG6000, 72 h", "outline": "as §2"}, "THX cells": {"test_system": "THX cells", "assay": "Growth inhibition with or without nucleoside transport inhibitors", "assay_type": "cell-based, human", "conditions": "for IC50: Homo sapiens", "outline": "(§3)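 Cells grown in suspension in RPMI-1640-based medium and plated at 2.5.105 cells/ml. NBMPR (100 μM) or dipyridamole (4 μg/ml) was present or absent, with serial dilutions of test compound or gemcitabine. Cells counted after 72 h. Growth set relative to plated cells (0%) and untreated 72 h cells (100%). IC50 read from a straight-line interpolated curve.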"}, "LOX cells": {"test_system": "LOX cells", "assay": "Growth inhibition with or without nucleoside transport inhibitors", "assay_type": "cell-based", "conditions": "Homo sapiens", "outline": "as §3"}, "MOLT4 cells": {"test_system": "MOLT4 cells", "assay": "Growth inhibition with or without nucleoside transport inhibitors", "assay_type": "cell-based, human", "conditions": "for IC50: Homo sapiens", "outline": "as §3"}, "MOLT4/C8 cells": {"test_system": "MOLT4/C8 cells", "assay": "Growth inhibition with or without nucleoside transport inhibitors", "assay_type": "cell-based", "conditions": "Homo sapiens", "outline": "as §3"}, "[5]": {"test_system": "H-146 small cell lung cancer xenograft", "assay": "Xenograft testing, ip", "assay_type": "in vivo, nude mice", "conditions": "H-146, ip at MTD", "outline": "(§4)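 Female BALB/c nude mice anaesthetised with propanidid 5 mg/10 g ip. Tumour fragments (~2 mm cubes) implanted sc in each flank. Treatment started at minimum diameter 4 mm (32 mm3): liposomal test compound or gemcitabine ip q3dx5 at MTD. RTV = Vx/V0 ×100, group median. T/C = treated/control RTV ×100; SGD counts doubling times gained. Deaths within 2 weeks after the last dose counted as toxic. Mann–Whitney U, p<0.05.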"}, "[6]": {"test_system": "TAX II-1 malignant fibrous histiocytoma xenograft", "assay": "Xenograft testing, ip", "assay_type": "in vivo, nude mice", "conditions": "TAX II-1, ip at MTD", "outline": "as §4"}, "[7]": {"test_system": "THX malignant melanoma xenograft", "assay": "Xenograft testing, ip", "assay_type": "in vivo, nude mice", "conditions": "ip every third day for five doses at MTD", "outline": "as §4"}, "[8]": {"test_system": "MA-11 breast cancer xenograft", "assay": "Xenograft testing, ip", "assay_type": "in vivo, nude mice", "conditions": "MA-11, ip at MTD", "outline": "as §4"}, "[9]": {"test_system": "PANC-1 pancreatic cancer xenograft", "assay": "Xenograft testing, ip", "assay_type": "in vivo, nude mice", "conditions": "PANC-1, ip every third day for five doses at MTD", "outline": "as §4"}, "[10]": {"test_system": "MiaPaCa-2 pancreatic cancer xenograft", "assay": "Xenograft testing, ip", "assay_type": "in vivo, nude mice", "conditions": "MiaPaCa-2, ip every third day for five doses at MTD", "outline": "as §4"}, "[11]": {"test_system": "human colon cancer xenograft Co6044", "assay": "Xenograft testing, oral", "assay_type": "in vivo, nude mice"}, "[12]": {"conditions": "Co6044, oral, days 1, 4 and 7, 20 mg/kg"}, "[13]": {"conditions": "Co6044, oral, days 1, 4 and 7, 40 mg/kg"}}}
{"smiles": "Nc1ccn([C@H]2C[C@H](O)[C@@H](CO)O2)c(=O)n1", "note": "[dCyd, deoxycytidine]", "values": [{"measurement": "deamination as substrate of dCDA", "setting": "[1]", "value": 312, "unit": "pmol/hr/μl enzyme"}]}
{"smiles": "Nc1ccn([C@@H]2O[C@H](CO)[C@@H](O)C2(F)F)c(=O)n1", "note": "[gemcitabine, 2′,2′-difluorodeoxycytidine]", "values": [{"measurement": "IC50", "setting": "L1210/L5 cells", "value": "1.9 ± 0.6", "unit": "nM"}, {"measurement": "IC50", "setting": "[2]", "value": "8.8 ± 3.6", "unit": "µM"}, {"measurement": "IC50", "setting": "C26-A cells", "value": "16 ± 4", "unit": "nM"}, {"measurement": "IC50", "setting": "[3]", "value": "20 ± 10", "unit": "nM"}, {"measurement": "IC50", "setting": "A2780 cells", "value": "1.5 ± 0.6", "unit": "nM"}, {"measurement": "IC50", "setting": "[4]", "value": "185 ± 108", "unit": "µM"}, {"measurement": "decrease in sensitivity by dipyridamole", "setting": "THX cells; 4 μg/ml dipyridamole", "value": 115, "unit": "fold"}, {"measurement": "decrease in sensitivity by NBMPR", "setting": "THX cells; 100 μM NBMPR", "value": 55, "unit": "fold"}, {"measurement": "IC50", "setting": "THX cells; +Dipyridamole 4 μg/ml", "value": "310 ± 130", "unit": "nM"}, {"measurement": "IC50", "setting": "THX cells; +NBMPR 100 μM", "value": "150 ± 50", "unit": "nM"}, {"measurement": "IC50", "setting": "THX cells; no transport inhibitor", "value": "2.7 ± 0.7", "unit": "nM"}, {"measurement": "IC50", "setting": "LOX cells; +Dipyridamole 4 μg/ml", "value": "610 ± 220", "unit": "nM"}, {"measurement": "IC50", "setting": "LOX cells; +NBMPR 100 μM", "value": "1150 ± 60", "unit": "nM"}, {"measurement": "IC50", "setting": "LOX cells; no transport inhibitor", "value": "4.7 ± 1", "unit": "nM"}, {"measurement": "IC50", "setting": "MOLT4 cells; MOLT-4, MOLT4, +Dipyridamole 4 μg/ml", "value": "610 ± 260", "unit": "nM"}, {"measurement": "IC50", "setting": "MOLT4 cells; MOLT-4, MOLT4, +NBMPR 100 μM", "value": "820 ± 250", "unit": "nM"}, {"measurement": "IC50", "setting": "MOLT4 cells; MOLT-4, MOLT4, no transport inhibitor", "value": "3 ± 3.3", "unit": "nM"}, {"measurement": "decrease in sensitivity by dipyridamole", "setting": "MOLT4 cells; MOLT4, 4 μg/ml dipyridamole", "value": 203, "unit": "fold"}, {"measurement": "decrease in sensitivity by NBMPR", "setting": "MOLT4 cells; MOLT4, 100 μM NBMPR", "value": 273, "unit": "fold"}, {"measurement": "IC50", "setting": "MOLT4/C8 cells; Molt4/C8, MOLT4/C8, +Dipyridamole 4 μg/ml", "value": "7.62 ± 0.59", "unit": "µM"}, {"measurement": "IC50", "setting": "MOLT4/C8 cells; Molt4/C8, MOLT4/C8, +NBMPR 100 μM", "value": "8.31 ± 1.2", "unit": "µM"}, {"measurement": "IC50", "setting": "MOLT4/C8 cells; Molt4/C8, MOLT4/C8, no transport inhibitor", "value": "0.46 ± 0.12", "unit": "µM"}, {"measurement": "dFdU formed when dCyd and gemcitabine were added simultaneously", "setting": "[1]; 500 μM each", "value": "1,127 pmol/hr/μl enzyme"}, {"measurement": "deamination as substrate of dCDA", "setting": "[1]", "value": 624, "unit": "pmol/hr/μl enzyme"}, {"measurement": "antitumor activity (in words)", "setting": "[5]", "value": "not active"}, {"measurement": "antitumor activity (in words)", "setting": "[6]", "value": "inactive"}, {"measurement": "SGD", "setting": "[7]", "value": "> 6.25"}, {"measurement": "antitumor activity (in words)", "setting": "[8]", "value": "some activity"}, {"measurement": "Deaths", "setting": "[9]", "value": "4/9"}, {"measurement": "Deaths", "setting": "[10]", "value": "7/7"}, {"measurement": "Deaths", "setting": "[11]; [12]", "value": "0/7"}, {"measurement": "Weight loss (%)", "setting": "[11]; [12]", "value": 0, "unit": "%"}, {"measurement": "Deaths", "setting": "[11]; [13]", "value": "5/7"}, {"measurement": "Maximal T/C (%)", "setting": "[11]; [13]", "value": 8, "unit": "%"}, {"measurement": "Weight loss (%)", "setting": "[11]; [13]", "value": 1, "unit": "%"}, {"measurement": "toxicity (in words)", "setting": "[11]; Co6044 bearing mice, oral, at similar doses as the ip administration", "value": "very toxic"}]}
